EBI2 antag: EBI2 receptor antagonists, beta-arrestin recruitment, primary screen, cell-based, luminescence, 7a,25-OHC stimulation, uHTS; G-protein coupled receptor 183 (Homo sapiens), P32249; 7a,25-OHC stimulated; inhibition, % at 5 µM; 360,000 compounds, 0.81% hits; AID 651636, 2012; in the data active means inhibition above about 38%;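 further: enzyme fragment complementation signal reports receptor beta-arrestin coupling in cells; 0% = agonist plus DMSO wells and 100% = wells without agonist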
Target sequence (P32249 whole entry, looked up, the tested form may be a part): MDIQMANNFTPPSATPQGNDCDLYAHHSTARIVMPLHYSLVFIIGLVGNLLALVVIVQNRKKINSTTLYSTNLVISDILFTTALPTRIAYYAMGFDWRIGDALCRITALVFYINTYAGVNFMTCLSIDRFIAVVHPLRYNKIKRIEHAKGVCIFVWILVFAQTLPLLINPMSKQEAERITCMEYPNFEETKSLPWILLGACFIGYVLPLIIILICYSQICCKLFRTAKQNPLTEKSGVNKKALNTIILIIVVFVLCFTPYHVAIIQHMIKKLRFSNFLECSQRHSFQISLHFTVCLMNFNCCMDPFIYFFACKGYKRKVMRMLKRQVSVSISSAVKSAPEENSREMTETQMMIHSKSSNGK
APJ antagonist: antagonists of human apelin receptor APJ, primary screen, CHO-K1 cells, beta-arrestin complementation, luminescence; P35414; AID 2521, 2010; inhibition, % at 20 µM; 330,000 compounds, 0.32% hits;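 active means inhibition above about 40% at 20 µM, limit read from the data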;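 further: cells challenged with 10 nM apelin-13 agonist together with compound; plate controls were apelin-13 plus DMSO wells for no effect and DMSO wells lacking apelin-13 for full effect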
APJ ag: agonists of human apelin receptor APJ, primary screen, CHO-K1 cells, PathHunter beta-arrestin, luminescence. P35414. activation, % at 20 µM. 330,000 compounds, 0.11% hits. 0% DMSO wells, 100% apelin;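 active means activation more than six SD over the plate average, tested at 20 µM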;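 further: 0% = DMSO alone and 100% = apelin-13 at 10 nM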
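Assay system: CHO-K1 cells stably expressing ProLink-tagged human APJ and arrestin–beta-gal acceptor. Compound dosing: 20 µM single point, 1% DMSO. Times: 16-18 h seeding, 90 min dark compound exposure, 60 min detection. Detection: beta-gal luminescence. Evaluation: APJ–arrestin association signal. Controls: negative DMSO alone, positive Apelin-13 at 10 nM.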
CCR6 antagonist: CCR6 receptor antagonists, primary screen, cell-based, CHO-K1, luminescence, beta-arrestin, uHTS. C-C chemokine receptor type 6 (Homo sapiens), P51684. CHO-K1 CCR6 PathHunter beta-arrestin, CCL20-stimulated. inhibition, % at 20 µM. 340,000 compounds, 0.49% hits. AID 493098, 2011;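 active means compounds whose inhibition of the agonist-driven luminescence signal at 20 µM reaches about 50%, limit read from the data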;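 further: cells stimulated with CCL20 at 14 nM final; plate controls were DMSO with CCL20 for no effect and DMSO without agonist for full effect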
CXCR6 block: CXCR6 receptor inhibitors, primary screen, cell-based, beta-arrestin, luminescence, CHO-K1 PathHunter, 1536-well; C-X-C chemokine receptor type 6 (Homo sapiens), O00574; AID 602244, 2012; inhibition, % at 20 µM; 360,000 compounds, 0.36% hits; in the data active means inhibition above about 34%, passing the limit was not always enough;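 further: antagonist mode with CXCL16 agonist at 10 nM final; 0% = 10 nM CXCL16 with DMSO and 100% = unstimulated wells without agonist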
Target sequence (O00574 whole entry, looked up): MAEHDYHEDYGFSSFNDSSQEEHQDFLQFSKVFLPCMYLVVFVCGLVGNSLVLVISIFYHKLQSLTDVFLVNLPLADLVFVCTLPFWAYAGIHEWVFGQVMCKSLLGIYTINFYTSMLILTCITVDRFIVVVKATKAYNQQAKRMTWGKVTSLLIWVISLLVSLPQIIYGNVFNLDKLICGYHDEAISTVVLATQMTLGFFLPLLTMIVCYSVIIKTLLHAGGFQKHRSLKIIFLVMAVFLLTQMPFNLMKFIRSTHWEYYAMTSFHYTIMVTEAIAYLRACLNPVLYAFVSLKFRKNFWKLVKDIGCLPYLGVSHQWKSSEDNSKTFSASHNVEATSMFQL
CXCR6 confirm: CXCR6 receptor antagonists, confirmation, cell-based, single concentration, beta-arrestin, luminescence; shares compounds with CXCR6 block; CHO-K1 CXCR6 PathHunter beta-arrestin; inhibition, % at 20 µM; 700 compounds, 65% hits; AID 602409, 2012;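 active means mean inhibition over four retests above 40%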;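 further: receptor stimulated with 10 nM CXCL16 agonist; beta-galactosidase fragment complementation upon beta-arrestin recruitment to receptor; plate controls were CXCL16 plus DMSO for no effect and DMSO without CXCL16 for full effect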
* = called active by the depositor; . = no result given. A selection: hits, their analogues and other compounds. The true share with any hit is near 1.5%.

SMILES	EBI2 antag	APJ antagonist	APJ ag	CCR6 antagonist	CXCR6 block	CXCR6 confirm
COc1cccc(-c2csc(N3CCN(C(=O)Nc4ccccc4OC)CC3)n2)c1	-1.6	-4.7	-4.1	-6.5	68.0*	-7.7
O=C1CCCC(=NCc2ccco2)C1	-1.6	-0.7	-4.5	0.4	4.5	.
CCCCc1c(Cc2ccccc2)ncn1CCc1ccccc1OC	0.4	.	.	.	38.4*	2.6
Cc1sc(Cc2nc(O)cs2)nc1-c1ccccc1	5.1	44.7*	-9.3	32.7	51.8*	38.4
O=[N+]([O-])c1ccc(C2CCCC/C2=N/O)c([N+](=O)[O-])c1 (centres undefined)	-4.3	-11.1	-0.3	2.7	1.9	.
O=C(CNc1ccc(Br)cc1)c1ccc(O)cc1	0.4	35.4	-3.4	38.6	2.1	.
Fc1ccc(-c2nc3c4ccccc4ccn3c2Cc2ccccc2)cc1	-8.7	.	.	.	5.3	.
Cc1ccc(NC(=O)c2nc(S(=O)(=O)Cc3ccccc3)ncc2Cl)cc1	34.0	18.0	0.4	80.0*	59.3*	56.7*
Cc1ccc(C(=O)C2CCN(C(=S)NCC3CCCO3)CC2)cc1 (centres undefined)	15.9	10.8	-2.0	4.9	1.3	.
CCOC(=O)C1=C(CSc2nccn2C)NC(=O)NC1c1cc(C)ccc1C (centres undefined)	5.4	-16.6	-3.6	5.3	6.6	.
Cc1cc(O)c(-c2cc(O)c(C)cc2O)cc1O	26.9	0.0	10.2	.	64.5*	80.2*
COc1cc(/C=C2\SC(=O)N(c3ccc(Cl)cc3)C2=O)cc([N+](=O)[O-])c1O	35.3	.	.	77.4*	46.4*	56.4*
Nc1cccc2c1C(=O)N(C(=O)c1ccco1)C2=O	3.4	21.4	-2.3	4.8	-1.7	.
CCCn1c(Nc2nc3ccccc3n2C)nc2ccccc21	-9.7	7.6	2.1	84.1*	69.9*	5.3
O=c1[nH]c(CN2CCN(c3ncccn3)CC2)nc2c(Br)cc(Br)cc12	2.8	-3.5	-4.7	6.8	5.0	.
CC(C)(C)c1ccc(OCC(=O)Nc2ccncc2)cc1	-1.0	-2.4	-1.5	-2.7	41.2*	15.7
COC(=O)C(=Cc1ccccc1[N+](=O)[O-])C(=O)OC	-38.7	-2.9	-1.3	15.5	9.9	.
O=C1CN(C(=O)CSc2nc3cc(Cl)ccc3c(=O)n2Cc2ccccc2)c2ccccc2N1	26.1	28.6	-7.2	55.5*	43.4*	46.6*
Nc1nnc(SCC(=O)OCC(=O)c2ccccc2Br)s1	-4.3	4.2	-0.4	13.3	48.9*	9.1
O=[N+]([O-])/C=C/c1cn(Cc2ccccc2)c2ccccc12	-25.8	18.6	-3.4	32.5	14.5	.
O=C(Nc1ccccc1)Nc1nc(-c2ccccc2)cs1	-0.2	-34.7	3.0	-4.4	2.6	.
O=C(Nc1ccc2c(c1)OCO2)C1CCCN1C(=O)Nc1ccccc1 (centres undefined)	8.1	5.6	-2.8	1.9	2.2	.
Cc1ccc(C2=NN(CC(=O)O)C(=O)CC2)cc1	-1.3	14.1	-2.3	-4.4	-3.6	.
COc1ccc(S(=O)(=O)NC(=O)C2(C)CCN2C(=O)c2cccc(F)c2)cc1 (centres undefined)	-4.2	.	.	.	1.7	.
CC(C)(C)N1C(=O)c2ccc(C(=O)Nc3ccc(O)cc3)cc2C1=O	8.8	0.5	0.3	4.9	1.4	.
SMILES	EBI2 antag	APJ antagonist	APJ ag	CCR6 antagonist	CXCR6 block	CXCR6 confirm
CCOC(=O)C1=C(COC(=O)/C=C/c2ccc(O)c(OC)c2)NC(=O)NC1C (centres undefined)	1.1	-36.6	3.5	11.8	-8.2	.
O=C(CSc1cccc2cccnc12)N1CCCC1	31.2	26.9	-6.7	70.3*	51.8*	69.4*
Cc1ccc2c(c1)C1CN(C)CCC1N2C(=S)NC(=O)c1ccc(Br)cc1 (centres undefined)	6.7	33.3	-5.4	56.4*	44.0*	66.6*
CCCOc1ccc(CN(CCC#N)C(=S)NC(=O)c2ccccc2)cc1	3.5	16.4	-1.9	.	43.6*	59.4*
COc1ccc(NC(=S)c2ccccc2)cc1	-6.1	4.6	-1.5	9.6	4.0	.
OC(CNCC(c1ccc(Cl)cc1Cl)c1c[nH]c2ccccc12)c1ccccc1 (centres undefined)	5.6	-11.8	0.0	-24.6	-12.6	.
Nc1nc(N)c2c(ccc3c2ccn3Cc2cccc([N+](=O)[O-])c2)n1	-45.4	.	.	.	61.9*	68.3*
Cc1ccc(NC(=S)NNC(=O)Nc2ccccc2)cc1	9.0	43.5*	-6.4	.	53.2*	38.3
Cc1[nH]c2ccc(-c3nnc(SCC(=O)c4ccc(F)cc4)o3)cc2c1C	11.0	-2.6	3.9	1.9	3.4	.
O=[N+]([O-])c1cccc(-c2nc(-c3ccccc3)c(-c3cccs3)[nH]2)c1	5.6	-0.5	-3.1	-3.9	6.8	.
O=C(NC(=S)N1CCN(c2ccc(C(F)(F)F)cc2[N+](=O)[O-])CC1)c1cccs1	6.6	22.1	0.4	.	52.4*	56.2*
Cc1cccc(CS(=O)(=O)c2ncc(Cl)c(C(=O)NCc3ccccc3)n2)c1	29.8	16.2	-3.3	47.8	56.8*	63.5*
COC(=O)c1ccc(CCc2cc(O)c(Br)cc2O)cc1	1.1	.	.	.	54.9*	48.6*
NN=C1c2ccccc2C(=O)C1C(=O)C(c1ccccc1)c1ccccc1 (centres undefined)	0.0	.	.	63.4*	40.2*	33.6
CCOc1ccc(CNc2ccc(N3CCN(Cc4ccccc4)CC3)cc2)cc1	5.2	-20.6	8.1	14.8	101.5*	10.6
CC(CN1CCCC1)OC(=O)c1ccc(Cl)cc1 (centres undefined)	1.9	-5.2	-3.1	12.6	84.1*	-0.4
COc1cc2ccccc2cc1C(=O)Nc1cccnc1	0.7	-8.8	-3.7	-1.4	1.3	.
O=C(c1ccccc1)c1ccccc1N1C(=O)C=CC1=O	4.0	26.7	1.2	.	73.6*	16.0
O=C(CCn1ccnc1)Nc1cc(Cl)ccc1O	-6.4	-11.1	3.8	0.6	-2.4	.
CCC1CCCCN1CCCn1c(=S)[nH]c2ccccc2c1=O (centres undefined)	4.4	17.2	-1.0	37.4	1.7	.
